Results reported in the M2OR odorant receptor database.

Legend:
Conditions in all cases: stereoisomer not certain
UniProt Q8VGC6 = target: T1, UniProt Q8VGC6
T1 sequence (whole entry): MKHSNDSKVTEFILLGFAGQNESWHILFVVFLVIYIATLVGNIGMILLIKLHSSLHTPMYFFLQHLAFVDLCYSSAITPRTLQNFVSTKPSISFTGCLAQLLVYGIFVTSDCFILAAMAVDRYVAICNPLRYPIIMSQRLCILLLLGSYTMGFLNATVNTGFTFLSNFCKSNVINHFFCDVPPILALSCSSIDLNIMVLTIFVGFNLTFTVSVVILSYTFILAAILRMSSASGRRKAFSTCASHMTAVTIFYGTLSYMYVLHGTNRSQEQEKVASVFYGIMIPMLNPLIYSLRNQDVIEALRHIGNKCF
In short: (§1)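 Each entry records the cell line, G-protein, co-transfected protein and tags used. Methods varied with the source, often transient luciferase assays in mammalian cell lines. A receptor–molecule pair is called responsive (active) if the original authors judged its signal statistically different from baseline and non-responsive (inactive) otherwise.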

UniProt Q8VGD7 = target: T2, UniProt Q8VGD7
T2 sequence (whole entry): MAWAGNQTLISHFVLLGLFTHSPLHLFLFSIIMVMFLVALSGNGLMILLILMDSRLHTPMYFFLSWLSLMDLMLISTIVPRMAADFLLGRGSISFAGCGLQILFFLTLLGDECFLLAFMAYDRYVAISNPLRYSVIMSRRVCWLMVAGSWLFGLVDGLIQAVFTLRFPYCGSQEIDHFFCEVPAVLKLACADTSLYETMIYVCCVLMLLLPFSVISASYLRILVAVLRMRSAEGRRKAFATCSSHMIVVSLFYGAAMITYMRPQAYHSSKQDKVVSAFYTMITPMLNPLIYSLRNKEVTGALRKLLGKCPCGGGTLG
In short: as §1

UniProt Q8VGH1 = target: T3, UniProt Q8VGH1
T3 sequence (whole entry): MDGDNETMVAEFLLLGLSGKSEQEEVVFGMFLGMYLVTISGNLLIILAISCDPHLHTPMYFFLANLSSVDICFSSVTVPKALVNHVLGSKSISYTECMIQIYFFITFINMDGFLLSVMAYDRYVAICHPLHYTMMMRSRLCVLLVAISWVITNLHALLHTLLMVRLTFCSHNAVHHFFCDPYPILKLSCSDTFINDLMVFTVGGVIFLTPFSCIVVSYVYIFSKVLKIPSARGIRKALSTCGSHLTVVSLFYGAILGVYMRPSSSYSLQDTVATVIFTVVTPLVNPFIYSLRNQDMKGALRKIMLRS
In short: as §1

UniProt Q8VGJ1 = target: T4, UniProt Q8VGJ1
T4 sequence (whole entry): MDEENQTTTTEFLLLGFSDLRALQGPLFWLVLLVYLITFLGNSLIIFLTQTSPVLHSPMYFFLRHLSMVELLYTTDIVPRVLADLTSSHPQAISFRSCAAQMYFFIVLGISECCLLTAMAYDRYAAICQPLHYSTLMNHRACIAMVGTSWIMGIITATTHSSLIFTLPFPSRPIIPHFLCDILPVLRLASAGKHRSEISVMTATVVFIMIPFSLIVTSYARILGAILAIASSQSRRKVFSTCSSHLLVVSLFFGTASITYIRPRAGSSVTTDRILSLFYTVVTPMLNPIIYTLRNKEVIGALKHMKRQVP
In short: as §1

UniProt Q8VGJ3 = target: T5, UniProt Q8VGJ3
T5 sequence (whole entry): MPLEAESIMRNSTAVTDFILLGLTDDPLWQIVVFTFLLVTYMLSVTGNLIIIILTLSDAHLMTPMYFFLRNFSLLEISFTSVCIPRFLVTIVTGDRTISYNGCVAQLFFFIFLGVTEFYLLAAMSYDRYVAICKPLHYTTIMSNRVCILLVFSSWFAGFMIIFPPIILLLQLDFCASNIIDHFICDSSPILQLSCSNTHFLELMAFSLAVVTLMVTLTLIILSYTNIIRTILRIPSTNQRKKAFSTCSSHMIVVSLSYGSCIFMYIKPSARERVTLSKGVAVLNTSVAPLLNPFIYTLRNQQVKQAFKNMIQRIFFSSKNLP
In short: as §1

UniProt Q8VGJ5 = target: T6, UniProt Q8VGJ5
T6 sequence (whole entry): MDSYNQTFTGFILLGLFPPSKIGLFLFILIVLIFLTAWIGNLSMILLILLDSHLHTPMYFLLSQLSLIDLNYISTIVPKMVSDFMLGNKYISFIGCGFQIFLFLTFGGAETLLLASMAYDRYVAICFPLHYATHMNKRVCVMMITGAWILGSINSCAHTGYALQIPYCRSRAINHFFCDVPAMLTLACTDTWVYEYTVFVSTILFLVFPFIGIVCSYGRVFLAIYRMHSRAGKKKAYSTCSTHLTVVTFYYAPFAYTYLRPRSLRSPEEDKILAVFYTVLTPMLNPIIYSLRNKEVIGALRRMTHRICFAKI
In short: as §1

UniProt Q8VGL0 = target: T7, UniProt Q8VGL0
T7 sequence (whole entry): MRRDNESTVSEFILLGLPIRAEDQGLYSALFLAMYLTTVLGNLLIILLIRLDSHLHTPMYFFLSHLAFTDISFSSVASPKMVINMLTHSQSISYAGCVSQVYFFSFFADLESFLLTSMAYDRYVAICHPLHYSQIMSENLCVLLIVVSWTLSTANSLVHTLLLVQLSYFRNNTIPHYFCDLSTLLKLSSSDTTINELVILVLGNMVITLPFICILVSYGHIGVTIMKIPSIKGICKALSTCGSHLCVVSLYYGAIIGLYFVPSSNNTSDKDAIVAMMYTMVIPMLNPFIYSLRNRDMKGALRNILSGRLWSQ
In short: as §1

UniProt Q8VGL7 = target: T8, UniProt Q8VGL7
T8 sequence (whole entry): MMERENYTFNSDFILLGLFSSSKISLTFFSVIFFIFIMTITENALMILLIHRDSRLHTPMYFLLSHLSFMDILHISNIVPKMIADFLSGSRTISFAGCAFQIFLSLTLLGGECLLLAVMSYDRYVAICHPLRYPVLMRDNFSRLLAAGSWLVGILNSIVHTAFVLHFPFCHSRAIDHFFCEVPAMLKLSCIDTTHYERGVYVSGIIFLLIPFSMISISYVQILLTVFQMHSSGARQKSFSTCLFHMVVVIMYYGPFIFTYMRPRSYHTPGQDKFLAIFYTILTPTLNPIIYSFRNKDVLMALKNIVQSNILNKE
In short: as §1

UniProt Q8VGM2 = target: T9, UniProt Q8VGM2
T9 sequence (whole entry): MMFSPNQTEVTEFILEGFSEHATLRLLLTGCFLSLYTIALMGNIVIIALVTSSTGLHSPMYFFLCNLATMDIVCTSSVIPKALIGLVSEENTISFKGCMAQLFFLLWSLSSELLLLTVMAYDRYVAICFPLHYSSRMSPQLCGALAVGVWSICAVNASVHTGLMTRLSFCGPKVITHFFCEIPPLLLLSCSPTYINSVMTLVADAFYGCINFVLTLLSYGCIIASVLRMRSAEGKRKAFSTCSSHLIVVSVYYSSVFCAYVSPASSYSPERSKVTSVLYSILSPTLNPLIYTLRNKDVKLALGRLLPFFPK
In short: as §1

UniProt Q8VGP6 = target: T10, UniProt Q8VGP6
T10 sequence (whole entry): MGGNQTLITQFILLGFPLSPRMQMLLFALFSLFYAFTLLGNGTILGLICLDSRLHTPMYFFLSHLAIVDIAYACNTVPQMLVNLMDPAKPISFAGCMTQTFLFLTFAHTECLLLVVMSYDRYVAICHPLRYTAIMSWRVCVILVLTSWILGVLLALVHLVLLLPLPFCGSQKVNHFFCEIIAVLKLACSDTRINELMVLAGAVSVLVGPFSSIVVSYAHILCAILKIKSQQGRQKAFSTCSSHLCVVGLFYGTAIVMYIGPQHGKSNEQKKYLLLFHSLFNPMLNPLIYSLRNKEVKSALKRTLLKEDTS
In short: as §1

UniProt Q8VGQ3 = target: T11, UniProt Q8VGQ3
T11 sequence (whole entry): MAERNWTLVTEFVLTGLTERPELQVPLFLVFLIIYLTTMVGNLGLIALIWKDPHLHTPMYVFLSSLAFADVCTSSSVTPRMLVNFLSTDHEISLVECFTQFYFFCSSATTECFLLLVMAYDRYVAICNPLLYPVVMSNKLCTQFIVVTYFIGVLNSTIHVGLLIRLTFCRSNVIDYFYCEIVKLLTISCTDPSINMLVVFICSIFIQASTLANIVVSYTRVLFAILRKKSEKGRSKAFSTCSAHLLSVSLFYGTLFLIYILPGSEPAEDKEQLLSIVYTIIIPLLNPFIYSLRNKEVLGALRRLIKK
In short: as §1

UniProt Q8VGT4 = target: T12, UniProt Q8VGT4
T12 sequence (whole entry): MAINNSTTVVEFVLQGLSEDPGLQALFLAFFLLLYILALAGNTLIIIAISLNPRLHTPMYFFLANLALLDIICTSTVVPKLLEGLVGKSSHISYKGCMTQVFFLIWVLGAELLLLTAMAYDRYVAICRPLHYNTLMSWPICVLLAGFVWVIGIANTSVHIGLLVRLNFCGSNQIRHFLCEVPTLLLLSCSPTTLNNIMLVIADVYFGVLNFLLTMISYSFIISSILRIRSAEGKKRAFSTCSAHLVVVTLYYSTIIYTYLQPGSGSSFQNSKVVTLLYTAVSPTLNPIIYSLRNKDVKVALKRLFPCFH
In short: as §1

UniProt Q8VGU3 = target: T13, UniProt Q8VGU3
T13 sequence (whole entry): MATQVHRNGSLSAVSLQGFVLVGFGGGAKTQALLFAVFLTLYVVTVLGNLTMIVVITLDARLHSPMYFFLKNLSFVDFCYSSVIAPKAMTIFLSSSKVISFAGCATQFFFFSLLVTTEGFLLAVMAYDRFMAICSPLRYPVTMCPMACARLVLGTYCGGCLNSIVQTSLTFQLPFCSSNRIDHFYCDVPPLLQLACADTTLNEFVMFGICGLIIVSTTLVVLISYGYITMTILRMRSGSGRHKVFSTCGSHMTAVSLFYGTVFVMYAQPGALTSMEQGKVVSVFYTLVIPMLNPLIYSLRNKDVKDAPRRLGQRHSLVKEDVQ
In short: as §1

UniProt Q8VGV1 = target: T14, UniProt Q8VGV1
T14 sequence (whole entry): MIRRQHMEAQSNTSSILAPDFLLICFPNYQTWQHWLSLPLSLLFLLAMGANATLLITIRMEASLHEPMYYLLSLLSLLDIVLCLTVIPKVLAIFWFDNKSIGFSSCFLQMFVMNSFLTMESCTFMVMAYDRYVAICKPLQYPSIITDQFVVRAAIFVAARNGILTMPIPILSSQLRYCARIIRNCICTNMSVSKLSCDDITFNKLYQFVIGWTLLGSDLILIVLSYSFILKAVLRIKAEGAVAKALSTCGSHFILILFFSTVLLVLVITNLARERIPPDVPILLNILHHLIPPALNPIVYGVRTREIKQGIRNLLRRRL
In short: as §1

UniProt Q8VGV7 = target: T15, UniProt Q8VGV7
T15 sequence (whole entry): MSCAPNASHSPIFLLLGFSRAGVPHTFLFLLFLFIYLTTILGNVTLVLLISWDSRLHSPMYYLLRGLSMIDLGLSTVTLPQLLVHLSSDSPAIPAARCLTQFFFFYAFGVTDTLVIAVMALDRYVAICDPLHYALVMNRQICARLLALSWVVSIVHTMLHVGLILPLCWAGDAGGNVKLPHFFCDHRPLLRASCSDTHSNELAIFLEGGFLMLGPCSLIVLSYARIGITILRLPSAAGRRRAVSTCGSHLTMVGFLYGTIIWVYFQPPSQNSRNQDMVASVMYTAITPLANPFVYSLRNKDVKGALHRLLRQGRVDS
In short: as §1

UniProt Q8VGW5 = target: T16, UniProt Q8VGW5
T16 sequence (whole entry): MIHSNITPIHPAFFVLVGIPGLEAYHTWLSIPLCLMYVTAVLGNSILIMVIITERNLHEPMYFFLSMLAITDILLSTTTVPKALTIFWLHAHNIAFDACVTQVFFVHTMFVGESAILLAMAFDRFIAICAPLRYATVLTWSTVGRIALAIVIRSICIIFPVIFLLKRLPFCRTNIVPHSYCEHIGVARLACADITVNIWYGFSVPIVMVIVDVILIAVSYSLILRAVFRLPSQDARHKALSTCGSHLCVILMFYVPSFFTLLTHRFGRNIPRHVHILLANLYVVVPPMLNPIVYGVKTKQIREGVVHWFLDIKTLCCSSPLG
In short: as §1

UniProt Q8VGX3 = target: T17, UniProt Q8VGX3
T17 sequence (whole entry): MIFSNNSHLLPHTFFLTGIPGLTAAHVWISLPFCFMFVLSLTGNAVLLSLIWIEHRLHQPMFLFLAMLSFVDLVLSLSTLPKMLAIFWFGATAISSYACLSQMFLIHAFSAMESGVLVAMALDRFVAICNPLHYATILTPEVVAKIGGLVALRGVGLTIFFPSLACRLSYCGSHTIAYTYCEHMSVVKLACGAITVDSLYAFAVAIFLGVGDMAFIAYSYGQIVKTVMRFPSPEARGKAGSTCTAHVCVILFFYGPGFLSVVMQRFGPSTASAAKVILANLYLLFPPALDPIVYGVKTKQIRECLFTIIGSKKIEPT
In short: as §1

UniProt Q8VGX5 = target: T18, UniProt Q8VGX5
T18 sequence (whole entry): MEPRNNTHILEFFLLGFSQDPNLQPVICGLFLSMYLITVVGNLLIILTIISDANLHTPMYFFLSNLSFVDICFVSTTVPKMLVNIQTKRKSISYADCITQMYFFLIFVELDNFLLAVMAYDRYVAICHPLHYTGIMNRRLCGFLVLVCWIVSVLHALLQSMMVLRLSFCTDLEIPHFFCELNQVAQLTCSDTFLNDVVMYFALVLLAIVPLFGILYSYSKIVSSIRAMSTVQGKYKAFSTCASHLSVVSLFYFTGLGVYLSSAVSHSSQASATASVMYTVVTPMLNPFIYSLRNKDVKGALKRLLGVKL
In short: as §1

UniProt Q8VGE3 = target: UniProt Q8VGE3
UniProt Q8VGE3, sequence (Q8VGE3 as listed by the source): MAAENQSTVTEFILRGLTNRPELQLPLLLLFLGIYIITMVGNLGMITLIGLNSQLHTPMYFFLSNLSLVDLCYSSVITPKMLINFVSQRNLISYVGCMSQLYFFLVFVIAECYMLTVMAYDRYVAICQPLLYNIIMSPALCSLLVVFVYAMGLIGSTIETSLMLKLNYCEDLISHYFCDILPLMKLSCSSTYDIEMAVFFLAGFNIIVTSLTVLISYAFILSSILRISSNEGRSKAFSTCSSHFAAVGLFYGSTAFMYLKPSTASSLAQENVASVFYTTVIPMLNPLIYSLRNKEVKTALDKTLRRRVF
In short: as §1

UniProt Q8VGK6 = target: UniProt Q8VGK6
UniProt Q8VGK6, sequence (Q8VGK6 as listed by the source): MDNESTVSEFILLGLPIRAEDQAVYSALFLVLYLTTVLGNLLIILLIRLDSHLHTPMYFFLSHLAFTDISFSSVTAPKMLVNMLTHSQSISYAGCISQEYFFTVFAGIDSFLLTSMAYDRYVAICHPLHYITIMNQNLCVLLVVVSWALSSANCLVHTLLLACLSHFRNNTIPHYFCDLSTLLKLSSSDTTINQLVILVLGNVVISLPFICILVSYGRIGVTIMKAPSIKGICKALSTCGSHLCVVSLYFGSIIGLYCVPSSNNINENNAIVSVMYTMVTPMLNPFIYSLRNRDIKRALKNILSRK
In short: as §1

Measured: odorant receptor agonist call

CC(O)c1ccccc1 (stereo not given)
inactive: UniProt Q8VGC6

CCCCCCCCCC(=O)[O-].[H+]
active: UniProt Q8VGC6 | UniProt Q8VGV1
not listed: UniProt Q8VGE3 | UniProt Q8VGK6
inactive: all other assays above

CC(C)=CC1CC(C)CCO1 (stereo not given)
inactive: UniProt Q8VGC6

O=c1ccc2ccccc2o1
active: UniProt Q8VGE3 | UniProt Q8VGH1 | UniProt Q8VGK6 | UniProt Q8VGX5
not listed: UniProt Q8VGJ3 | UniProt Q8VGU3 | UniProt Q8VGV7 | UniProt Q8VGW5 | UniProt Q8VGX3
inactive: all other assays above
